Each structure is given as a SMILES string.

In assay [1] the target is T1, P2Y purinoceptor 1 (Homo sapiens, UniProt P47900). Put plainly: Antagonist activity at human P2Y1 receptor in HEK293 cells assessed as intracellular calcium level by FLIPR. The assay is classed as functional, cell-based. On the technique in general: Calcium flux is commonly read through the fluorescence of an indicator in the cells.
Assay [2] deals with T1, P2Y purinoceptor 1. As to the kind of experiment: Displacement of [33P]2-Mes-ADP from human recombinant P2Y1 receptor expressed in human U20S cells. The assay is classed as cell-based, U2OS. The method, boiled down: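 Membranes from BacMam-transduced U2OS cells expressing human P2Y1, [33P]-2-MeS-ADP radioligand, 0.5 mg WGA-SPA beads. Buffer: 15 mM Hepes, 145 mM NaCl, 0.1 mM MgCl2, 5 mM EDTA, 5 mM KCl. Test compound at various concentrations or DMSO vehicle. Incubated 1 h at room temperature to completion, centrifuged at 2000g, then counted.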

Another assay has as its system Platelet. Put plainly: Inhibition of ADP-induced human platelet aggregation. The assay is classed as functional, cell-based. A digest of the protocol: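 Washed human platelets preincubated with compound for 5 min, then challenged with 10 µM ADP; aggregation followed by light transmittance aggregometry; IC50 reported.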

T1 sequence (P47900 whole entry): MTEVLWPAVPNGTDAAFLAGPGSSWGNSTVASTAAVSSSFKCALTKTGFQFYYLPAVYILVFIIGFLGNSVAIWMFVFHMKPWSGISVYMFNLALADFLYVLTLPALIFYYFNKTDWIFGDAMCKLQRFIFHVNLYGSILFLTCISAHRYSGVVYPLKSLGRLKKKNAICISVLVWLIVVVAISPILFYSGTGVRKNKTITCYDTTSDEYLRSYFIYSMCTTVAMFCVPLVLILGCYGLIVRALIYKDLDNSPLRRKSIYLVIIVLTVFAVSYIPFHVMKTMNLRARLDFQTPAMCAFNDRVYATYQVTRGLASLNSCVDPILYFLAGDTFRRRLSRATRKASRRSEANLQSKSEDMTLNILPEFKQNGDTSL

Broadly, the IC50 is the midpoint of a concentration-inhibition curve. For orientation: Ki means the dissociation constant of the complex between target and ligand, obtained from inhibition or displacement. As to `CC[C@@H]1[C@@H](C)[C@H](Nc2ccccc2)c2ccccc2N1C(=O)c1ccc([N+](=O)[O-])cc1`, the IC50 at P2Y purinoceptor 1 [1] was found to be 1600 nM. Further, at P2Y purinoceptor 1 [2], the Ki came out at 500 nM.

Turning to `CC[C@@H]1[C@@H](C)[C@H](N(C)c2ccccc2)c2ccccc2N1C(=O)c1ccc(OC)cc1`, the IC50 at P2Y purinoceptor 1 [1] was above 25000 nM.

Take `CC[C@@H]1[C@@H](C)[C@H](Nc2ccccc2)c2ccccc2N1C(=O)c1ccc(Br)cc1`: the IC50 at P2Y purinoceptor 1 [1] came out at 800 nM. For the same compound, on P2Y purinoceptor 1 [2], the Ki was 100 nM. Consider `CC[C@@H]1[C@@H](C)[C@H](Nc2ccccc2)c2ccccc2N1C(=O)Nc1ccccc1Cl`, for which the IC50 at P2Y purinoceptor 1 [1] is above 25000 nM.

Turning to `CC[C@@H]1[C@@H](C)[C@H](Nc2ccccc2)c2ccccc2N1C(=O)Nc1cccc(Cl)c1`, the IC50 at P2Y purinoceptor 1 [1] came to 1000 nM. On P2Y purinoceptor 1 [2], the Ki was 300 nM. In the case of `CC[C@@H]1[C@@H](C)[C@H](Nc2ccccc2)c2ccccc2N1C(=O)Nc1ccccc1`, the IC50 on P2Y purinoceptor 1 [1] amounted to 1600 nM. In addition, the Ki on P2Y purinoceptor 1 [2] amounted to 400 nM. The like results for `CC[C@@H]1[C@@H](C)[C@H](Nc2ccccc2)c2ccccc2N1C(=O)Nc1cc(OC)cc(OC)c1` were, in that order, 800 nM and 200 nM.

Regarding `CC[C@@H]1[C@@H](C)[C@H](Nc2ccccc2)c2ccccc2N1C(=O)c1cccc(OC(F)(F)F)c1`, the IC50 on P2Y purinoceptor 1 [1] is above 25000 nM.

`CC[C@@H]1[C@@H](C)[C@H](Nc2ccccc2)c2ccccc2N1C(=O)c1ccc(Cl)cc1`: the IC50 on P2Y purinoceptor 1 [1] was found to be 1300 nM. Also, at P2Y purinoceptor 1 [2], the Ki came out at 400 nM.

In the case of `CC[C@@H]1[C@@H](C)[C@H](Nc2ccccc2)c2ccccc2N1C(=O)Nc1ccc(Cl)cc1`, the IC50 on P2Y purinoceptor 1 [1] stood at 2000 nM. Besides, the Ki at P2Y purinoceptor 1 [2] was found to be 300 nM. Take `CC[C@@H]1[C@@H](C)[C@H](Nc2ccccc2)c2ccccc2N1C(=O)Nc1ccc(OC)cc1`: on P2Y purinoceptor 1 [1], the IC50 stood at 6000 nM.

As to `CC[C@@H]1[C@@H](C)[C@H](Nc2ccccc2)c2ccccc2N1C(=O)Nc1cccc(Br)c1`, on P2Y purinoceptor 1 [1], the IC50 came to 1000 nM. In addition, the Ki on P2Y purinoceptor 1 [2] was 100 nM. Regarding `CC[C@@H]1C[C@@H](Nc2ccccc2)c2ccccc2N1C(=O)c1ccc(OC)cc1`, the IC50 on P2Y purinoceptor 1 [1] was above 25000 nM. The same measure, in the same setting: the figure for `COc1ccc(C(=O)N2C[C@@H](C)[C@H](Nc3ccccc3)c3ccccc32)cc1` is 10000 nM; for `COc1ccc(C(=O)N2CC[C@H](Nc3ccccc3)c3ccccc32)cc1` it is above 25000 nM.

Consider `CC[C@H]1[C@H](C)[C@@H](Nc2ccccc2)c2ccccc2N1C(=O)Nc1cc(Cl)cc(Cl)c1`, for which the IC50 on P2Y purinoceptor 1 [1] was above 25000 nM. Take `CC[C@@H]1[C@@H](C)[C@H](Nc2ccccc2)c2ccccc2N1C(=O)c1ccccc1`: the IC50 at P2Y purinoceptor 1 [1] turned out to be 25000 nM. With `CC[C@@H]1C[C@H](Nc2ccccc2)c2ccccc2N1C(=O)c1ccc(OC)cc1`, at P2Y purinoceptor 1 [1], the IC50 came to 3200 nM. Besides, the Ki at P2Y purinoceptor 1 [2] stood at 800 nM. On to `CC[C@@H]1[C@@H](C)[C@H](Nc2ccccc2)c2ccccc2N1C(=O)c1ccc(OC)cc1`, for which, at P2Y purinoceptor 1 [1], the 50% inhibitory concentration (IC50) amounted to 800 nM. Besides, at P2Y purinoceptor 1 [2], the Ki is 400 nM.

Turning to `CC[C@@H]1[C@@H](C)[C@H](Nc2ccccc2)c2ccccc2N1C(=O)c1ccc(OC(F)(F)F)cc1`, the IC50 on P2Y purinoceptor 1 [1] is 1000 nM. Also, on P2Y purinoceptor 1 [2], the Ki stood at 100 nM. Regarding `CC[C@@H]1[C@@H](C)[C@H](Nc2ccccc2)c2ccccc2N1C(=O)Nc1cccc(OC)c1`, the IC50 on P2Y purinoceptor 1 [1] worked out at 1600 nM. Also, at P2Y purinoceptor 1 [2], the Ki was found to be 500 nM. As to `CC[C@@H]1[C@@H](C)[C@H](Nc2ccccc2)c2ccccc2N1C(=O)Nc1cc(Cl)cc(Cl)c1` (stereo in doubt; 6i), at P2Y purinoceptor 1 [1], the IC50 is 600 nM. In addition, on P2Y purinoceptor 1 [2], the Ki is 70 nM.

`CC[C@@H]1[C@@H](C)[C@H](Nc2ccccc2)c2ccccc2N1C(=O)Nc1cc(Cl)cc(Cl)c1` (stereo in doubt; 16): the figures for the IC50 on P2Y purinoceptor 1 [1] (hek293) and with Platelet were 600 nM and 504 nM, respectively. In addition, the Ki at P2Y purinoceptor 1 [2] (u2os) was 70 nM.

These data come from ChEMBL document CHEMBL1152131, “Tetrahydro-4-quinolinamines identified as novel P2Y(1) receptor antagonists” (Bioorg Med Chem Lett, 2008).
